Reference: ChEMBL document CHEMBL4513216, “Probing the Open Global Health Chemical Diversity Library for Multistage-Active Starting Points for Next-Generation Antimalarials” (ACS Infect Dis, 2020)

Assay: Toxicity liver stage against HepG2, at 10uM
Type: cell-based
Design: test concentration 10 uM, cell line HepG2-A16-CD81EGFP
Details: human, HepG2-A16-CD81EGFP cells; read-out: INHIBITION
Summary of the method: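 Uninfected HepG2-A16-CD81EGFP cells, 3 × 10^3 per well, 1536-well, plated on prespotted compound at 10 μM final, parasite-free screening media added to match infected plates; puromycin 10 μM positive, DMSO 0.5% negative; run in parallel with 48 h PbLuc assay at 37 °C, 5% CO2; viability by CellTiter-Glo luminescence, normalized to controls.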

SMILES | cytotoxicity at 10 µM [%]
CS(=O)(=O)NC[C@H]1Cn2c(-c3ccc(Cl)cc3)cnc2CO1 | -3.58
CC(=O)Nc1ccccc1Sc1nc(Br)nn1C | -1.05
CCOC(=O)[C@H]1[C@@H](O)C(=O)N(C)C12CCN(C(=O)C(CC)CC)CC2 | -4.47
CCN1CC(O)CN(C(=O)c2cccc(C(F)(F)F)c2)CC1=O (stereo not given) | 4.04
COc1cc(OC)cc(-c2noc(C(N)CCSC)n2)c1 (stereo not given) | -3.18
Cc1cccc(C)c1NC(=O)CC(CN1CCN(C)CC1)C(=O)O (stereo not given) | -3.68
CCOc1ccc(C(=O)Nc2c(C)nc3scc(C)n3c2=O)cc1 | -5.58
O=C(c1ccccc1F)N1CC(c2nc(C3CC3)no2)C1 | -0.478
COc1ccc(C)cc1NC(=O)C1CSc2ncc(C)c(=O)n2C1 (stereo not given) | -1.99
CC(C)NC(=O)N1CCC2(CC1)CCn1c(C3CC3)cnc12 | 2.04
CC(C)CS(=O)(=O)N1CCC2(CC1)CCn1c(-c3cnn(C)c3)cnc12 | -131
CN(Cc1ccccc1)CC1CC2(CO1)CN(Cc1cnn(C)c1)C2 (stereo not given) | 9.76
N#Cc1cccc(N2CCCC3(CN(C(=O)c4ccc[nH]4)CCO3)C2)c1 (stereo not given) | 13.3
CCC1=N[C@@]2(CC[C@@H]3CN(CC4CC4)C[C@@H]32)C(=O)N1 | 4.86
Cn1cc(C2CC(=O)NC23CCN(C(=O)c2ccc[nH]2)CC3)cn1 (stereo not given) | 8.94
Cc1cc(C(=O)N2CCCC3(CCCN3Cc3cccnc3)C2)[nH]n1 (stereo not given) | 8.07
O=C(NCCN1CCCCC1)c1nc2ccccc2c(=O)[nH]1 | 10.5
O=C(Cc1ccccc1)N1CCC2(CC(=O)N(c3cccc(F)c3)C2)C1 (stereo not given) | -0.557
CCn1cc(CNC(=O)C(C)C)cn1 | 7.74
COc1cccc(CNCc2ccccc2Cl)c1O | -13.2
CN(C)S(=O)(=O)N1CCCC(c2nccnc2-c2cccc(Cl)c2)C1 (stereo not given) | 8.23
CN1CCC(c2cccc(NCc3nccn3C)n2)CC1 | 8.28
c1cc(CNc2ncc(-c3cnccn3)c([C@@H]3CCCO3)n2)ccn1 | 8.99
Cc1cc(CN2CCN(S(C)(=O)=O)CC(C(=O)N(C)C)C2)no1 (stereo not given) | -9.74
CN(C(=O)COc1ccc(F)cc1)[C@@H]1CC[C@@H](n2ccnc2)[C@@H]1O | -5.28
CNc1cccc(C2CCCN(C(=O)c3cncs3)C2)n1 (stereo not given) | -18.3
CC(=O)N1CCCC(Cc2nccn2C)C1 (stereo not given) | -5.52
CO[C@H]1CN(Cc2ccccc2F)C[C@@]12CCCO2 | -8.19

SMILES | cytotoxicity at 10 µM [%]
COc1cc(C)ccc1OCC(=O)Nc1ccnc(OCCN(C)C)c1 | -5.18
C=C(C)CN(CC)S(=O)(=O)c1c(F)cc(NC(C)=O)cc1F | -47.1
CN1CCOC(CNCc2nc(-c3ccoc3)no2)C1 (stereo not given) | -5.27
Cn1ccc(C(=O)Nc2nc(-c3ccc4c(c3)CCO4)cs2)cc1=O | -9.46
COc1ccccc1NCC(=O)Nc1cnn(Cc2ccccn2)c1 | -0.53
CC1c2cc(F)ccc2CCN1CCCS(=O)(=O)C(C)C (stereo not given) | 9.15
CCNC(=O)C(C)NC(=O)Nc1ccccc1SCC (stereo not given) | -7.4
CC(C)SCc1cccc(NC(=O)NC(C)c2nc[nH]n2)c1 (stereo not given) | -45.2
CCC(C)NC(=O)Nc1cccc(OCC#N)c1 (stereo not given) | -0.146
Cn1cc(C(=O)NCCCN2CCCCCC2=O)c(-c2cccnc2)n1 | -8.3
Cc1cc(C(=O)Nc2ccc(CN3CCOCC3)cn2)n(C)n1 | 3.86
CCN(CC)C(=O)c1ccc(COc2ccccc2C#N)o1 | 1.96
O=C(NCCN1C(=O)CCC1=O)c1nc2ccccc2c(=O)[nH]1 | -8.99
CCCc1noc(C(C)N2CCN(c3ccc(C#N)cn3)CC2)n1 (stereo not given) | -0.487
OCCN1CCC(CNCc2ccc(N3CCCCC3)cc2)CC1 | -3
CC(C)C(O)CNC(=O)Nc1ccc(F)c(Cl)c1 (stereo not given) | 5.6
CCNC(=O)C1CCCN(C(=O)Nc2ccc3c(c2)CCCN3C)C1 (stereo not given) | 13.6
CC(C)NC(=O)CN(C)C1CCN(c2ccc(C#N)cn2)CC1 | -16.1
CCS(=O)(=O)NC1CCCN(c2ccc(F)cc2C)C1=O (stereo not given) | 3.93
Cc1cc(CNC(=O)c2cccs2)ccc1S(C)(=O)=O | 3.38
OCC(O)CSCc1cc(Cl)ccc1Cl (stereo not given) | -147
CC(=O)NCCC(=O)NCc1ccc(Br)cc1Cl | 0.871
Cc1ccc(C(=O)O)cc1NC(=O)C1CC=CC1 | -7.25
O=C(NCc1ccco1)c1cccc(CN2CCCC2CO)c1 (stereo not given) | -3.13
COc1ccccc1CN(CC1CCCO1)C(=O)c1ccc(F)cn1 (stereo not given) | -3.85
N#Cc1ccc(N2CCCN(CC(N)=O)CC2)cc1 | 3.11
CC(C)N(Cc1cnn(C)c1)C(=O)c1ccnc(N(C)C)c1 | 10.6
